Results gathered from unrelated publications.
Protocols differ between the studies behind these lines.
Target: Testis-specific serine/threonine-protein kinase 3 (TSSK3, Homo sapiens, UniProt Q96PN8)
Sequence (Q96PN8 1-268, as in one of the studies): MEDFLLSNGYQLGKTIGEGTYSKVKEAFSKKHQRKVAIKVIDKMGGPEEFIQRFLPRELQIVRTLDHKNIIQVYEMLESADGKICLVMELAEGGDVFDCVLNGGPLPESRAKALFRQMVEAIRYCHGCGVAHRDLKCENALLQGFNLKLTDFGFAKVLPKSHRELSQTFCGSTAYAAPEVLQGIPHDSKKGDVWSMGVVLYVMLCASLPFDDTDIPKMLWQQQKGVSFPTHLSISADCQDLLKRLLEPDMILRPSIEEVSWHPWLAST

SMILES | read-out | mode | technique | concentration | quantity | result
O=C(Nc1cnn(-c2csc(C(=O)NC3COC3)c2)c1)Nc1ccccc1Cl | enzyme activity | inhibitor | – | 5 µM | remaining activity | 97.7%
Nc1ncnc2occ(-c3ccc(NC(=O)Nc4cc(C(F)(F)F)ccc4F)cc3)c12 | cell-free assay | inhibitor | – | 20 µM | remaining signal | 39%
CC1CCCN1c1nccc(-c2cnn3ncccc23)n1 (stereo not shown) | binding | – | – | 1 µM | remaining binding | 99%
CC(C)(O)[C@H]1CC[C@H](Nc2ccc3ncc(-c4cccc(C(F)(F)F)c4)n3n2)CC1 | enzyme activity | inhibitor | – | 1 µM | remaining activity | 110%
CN1CC(Oc2cnc(C#N)cc2-c2ccn3nc(NC(=O)C4CC4)cc3c2)C1 | enzyme activity | inhibitor | – | 1 µM | inhibition | -3%
Cc1sc(C(=O)NC2COC2)cc1-n1cc(NC(=O)Nc2c(F)cccc2Cl)cn1 | enzyme activity | inhibitor | – | 10 µM | remaining activity | 100%
CSc1cccnc1N1CCN(Cc2nc3ccccc3[nH]2)CC1 | cell-free assay | – | competition with immobilised ligand | 1 µM | remaining binding | 98%
Cc1ccc(C(=O)Nc2ccc(CN3CCN(C)CC3)c(C(F)(F)F)c2)cc1C#Cc1cnc2cccnn12 | enzyme activity | inhibitor | – | 23.5 nM | remaining activity | 84%
CO[C@H]1CC[C@H](CNc2ccc(S(=O)(=O)NC(=O)c3ccc(N4CCN(CC5=C(c6ccc(Cl)cc6)CC(C)(C)CC5)CC4)cc3Oc3cnc4[nH]ccc4c3)cc2[N+](=O)[O-])CC1 | cell-free assay | – | competition with immobilised ligand | 1 µM | remaining binding | 70%
COc1cc(Cl)c(C(=O)N[C@@H](CN[C@H]2CC[C@@H](N)CC2)Cc2ccc(C#N)cc2)cc1-c1ccc(CN[C@H](C)c2ccc(C)cc2)o1 | enzyme activity | inhibitor | – | 1 µM | remaining activity | 97%
